Published values of several laboratories.
Compare with care: the assays were run in different laboratories.
Cell line: HT-29

CC[C@]1(O)C[C@H]2CN(CCc3c([nH]c4ccccc34)[C@@](C(=O)OC)(c3cc4c(cc3OC)N(C=O)[C@H]3[C@@](O)(C(=O)OC)[C@H](OC(C)=O)[C@]5(CC)C=CCN6CC[C@]43[C@@H]65)C2)C1  IC50 (cell growth or viability; fluorescence; 72 h): 0.0004 µM
CC[C@H](C)C(=O)O[C@H]1CCC=C2C=C[C@H](C)[C@H](CC[C@@H]3C[C@@H](O)CC(=O)O3)[C@H]21  IC50 (cell growth or viability; SRB; 72 h): 0.07 mg/L
CCN(CC)CCNC(=O)c1c(C)[nH]c(/C=C2\C(=O)Nc3ccc(F)cc32)c1C  IC50 (cell growth or viability): 10.1 µM
COc1ccc2c(c1)/C(=N/NC(=O)c1cc3ccccc3[nH]1)C(=O)N2C  IC50 (cell growth or viability): 5.73 µM
CC(=O)c1cccc(/N=N/c2cc(/C=C/C(=O)O)ccc2O)c1  IC50 (cell growth or viability; MTT): > 50 µM
CN1C(=O)/C(=N\NC(=O)c2cc3ccccc3[nH]2)c2cc(Br)ccc21  IC50 (cell growth or viability): 3.68 µM
O=C(O)/C=C/c1ccc(O)c(O)c1  IC50 (cell growth or viability; MTT): 4.3 µM
O=C(O)C[C@H](O)C[C@H](O)/C=C/c1c(C2CC2)nc2ccccc2c1-c1ccc(F)cc1  IC50 (cell growth or viability; SRB; 72 h): 0.09 mg/L
O=C(O)/C=C/c1ccc(O)cc1  IC50 (cell growth or viability; MTT): > 50 µM
COc1cc(Nc2nccc(-c3cnn4nc(OC)ccc34)n2)cc(C(F)(F)F)c1  IC50 (cell growth or viability; ATP luminescence): 0.33 µM
Cc1ccc(-n2nc(C(C)(C)C)cc2NC(=O)Nc2ccc(OCCN3CCOCC3)c3ccccc23)cc1  IC50 (IL-8 release; 24 h): > 1.9 µM
COc1cccc(C(=O)O[C@@H]2CN3Cc4c(cc5c(c4OC)OCO5)[C@@]24C=C[C@H](OC)C[C@@H]34)c1  IC50 (cell growth or viability; WST-1): > 10 µM
C#Cc1cc(Nc2nccc(Oc3ccc(NC(=O)Nc4cc(C(C)(C)C)nn4-c4ccc(C)cc4)c4ccccc34)n2)cc(C(=O)NCCOCCOCCOC)c1  IC50 (IL-8 release; 24 h): 0.0018 µM
CCOc1cc(OCC)cc(C(=O)O[C@@H]2CN3Cc4c(cc5c(c4OC)OCO5)[C@@]24C=C[C@H](OC)C[C@@H]34)c1  IC50 (cell growth or viability; WST-1): > 10 µM
NCCCC[C@@H](N)C(=O)Nc1ccc(-n2nc(C(F)(F)F)cc2-c2ccc3c(ccc4ccccc43)c2)cc1  IC50 (cell growth or viability; MTT; 24 h): 3.2 mg/L
CN1C(=O)/C(=N\NC(=O)c2cc3ccccc3[nH]2)c2cc(Cl)ccc21  IC50 (cell growth or viability): 5.67 µM
c1csc([I+]c2cccs2)c1  IC50 (cell growth or viability; trypan blue; 48 h): ~2.5 µM
COc1c2c(cc3c1OCO3)[C@]13C=C[C@H](OC)C[C@H]1N(C2)C[C@H]3OC(=O)c1cccc(C)c1  IC50 (cell growth or viability; WST-1): > 10 µM
CCC[C@H](Nc1nc(-c2ccc(NC(=O)NCC)c(OC)c2)ncc1C)c1cccnc1  IC50 (cell growth or viability; fluorescence; 72 h): 0.0393 µM
O=C(N/N=C1\C(=O)N(c2ccccc2)c2ccccc21)c1cc2ccccc2[nH]1  IC50 (cell growth or viability): 6.34 µM
Cc1occc(=O)c1[O-].[Cl-].[W+4].c1cc[cH-]c1.c1cc[cH-]c1  IC50 (cell growth or viability; MTT): 540 µM
NCC(=O)Nc1ccc(-n2nc(C(F)(F)F)cc2-c2ccc3c(ccc4ccccc43)c2)cc1  IC50 (cell growth or viability; MTT; 24 h): 3.6 mg/L
C1CCCC1.C1CCCC1.[Cl][W][Cl]  IC50 (cell growth or viability; MTT): 10000 µM
O=C1Nc2ccc(F)cc2/C1=N/NC(=O)c1cc2ccccc2[nH]1  IC50 (cell growth or viability): > 30 µM
C#C[C@@]1(O)[C@@H](CO)O[C@@H](n2ccc(N)nc2=O)[C@@H]1O  IC50 (cell growth or viability; SRB; 72 h): 0.0094 µM
CC(=O)c1cccc(N=Nc2c(C(=O)O)cc(O)c(O)c2O)c1  IC50 (cell growth or viability; MTT): 10.2 µM
CN1C(=O)/C(=N\NC(=O)c2cc3ccccc3[nH]2)c2cc(F)ccc21  IC50 (cell growth or viability): 8.92 µM
COc1c(C)c(OS(=O)(=O)c2ccc3ccccc3c2)c(C)c(OS(=O)(=O)c2ccc3ccccc3c2)c1C(=O)/C=C/c1ccccc1  IC50 (cell growth or viability; SRB; 72 h): > 50 µM
